Most compounds without a hit are left out; they make up all but 4% or so of the library.
Statin myotox sup: suppression of simvastatin myotoxicity; C2C12 myotubes + simvastatin, ATP luminescence, 48 h; scaled: DMSO 0, geranylgeraniol control 100; rescue of ATP level, % at 7.49 µM; 330,000 tested, 0.78% active; AID 602340;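 active means mean ATP rescue above about 67%, or every replicate alone reaching that limit, limit read from the data, passing the limit was not always enough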;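 further: myotubes were challenged with 10 µM simvastatin during compound exposure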
E-selectin induc: induces E-selectin expression in human endothelial cells; P16581; HUVEC E-selectin immunofluorescence imaging; normalized: neutral wells 0, TNF-alpha wells 100; activation, % at 7.58 µM; 260,000 tested, 0.37% active;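 active means mean E-selectin-positive cell signal at least 10% of the positive control, reached in at least 60% of replicates, without over 20% cell loss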
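System: HUVEC, human umbilical vein endothelial cells; quantity: 3,000 cells/well; buffer or medium: EGM-2 medium, gelatin-coated wells; dosing: single-point compound dose; detection: immunofluorescence imaging; evaluation: % PE-positive cells; benchmarks: TNF-alpha, DMSO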
SIRT5 inh: sirtuin-5 (human) deacylase inhibition; Q9NXA8; Purified SirT5, succinyl-peptide AMC, trypsin-coupled fluorescence; inhibition, % at 15 µM; 330,000 tested, 1.1% active; AID 652115; in the data active means inhibition above about 15%
Target sequence (Q9NXA8 whole entry, looked up): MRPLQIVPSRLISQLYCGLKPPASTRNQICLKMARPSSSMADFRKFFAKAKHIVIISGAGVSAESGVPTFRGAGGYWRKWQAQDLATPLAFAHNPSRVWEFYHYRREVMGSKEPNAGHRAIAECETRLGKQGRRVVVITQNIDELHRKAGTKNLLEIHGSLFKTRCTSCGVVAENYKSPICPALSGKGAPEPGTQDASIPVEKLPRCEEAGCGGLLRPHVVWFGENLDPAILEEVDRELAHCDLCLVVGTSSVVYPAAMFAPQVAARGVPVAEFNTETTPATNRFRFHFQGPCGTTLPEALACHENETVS
rRNA inh HTS: selective bacterial rRNA inhibition in E. coli. 350,000 tested, 1.6% active. GFP signal change (wild-type ribosome), % (concentration not given with the values). AID 720706. E. coli WT GFP vs humanized-ribosome RFP mutants, fluorescence, 24 h; stronger effect = lower value; DMSO median 0, no signal -100;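 active means significant combined selectivity score with lowered wild-type GFP, culture density cut under 30%, mutant RFP and density less affected; inactive means any of these conditions unmet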
FGF22 binding: shifts melting point of recombinant human FGF22. recombinant FGF22 thermal shift, SYPRO orange fluorescence; percent of sucrose octasulfate shift, DMSO zero. activity (Tm shift, normalised), % at 9.99 µM. 340,000 tested, 1.5% active;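 active means mean Tm shift, scaled 0 neutral to 100 positive control, at about 1.3% or above, every replicate too, limit read from the data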
Target sequence (Q9HCT0 whole entry, looked up): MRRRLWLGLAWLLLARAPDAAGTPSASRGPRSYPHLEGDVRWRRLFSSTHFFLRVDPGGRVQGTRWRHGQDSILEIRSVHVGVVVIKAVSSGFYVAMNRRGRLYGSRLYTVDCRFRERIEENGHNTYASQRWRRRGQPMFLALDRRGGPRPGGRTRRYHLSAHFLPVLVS
FN deposit inh: fibronectin deposition inhibition; AH1F fibroblasts, Alexa488-fibronectin deposition fluorescence, overnight; inhibition, % at 12.6 µM; 350,000 tested, 0.086% active;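 active means mean inhibition across replicates of 30% or more, regardless of how many single replicates reach that level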;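 further: positive control wells lacked labelled fibronectin entirely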
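Schedule: 1 h cell adhesion before compound, then overnight fibronectin incubation; test system: AH1F fibroblast monolayer depositing Alexa488-labelled fibronectin into matrix; quantity: 10000 AH1F cells per well; probe or stimulus: fluorescent fibronectin at 24 nM final; signal: fluorescence, ex 485 nm, em 525 nm; evaluation: percent inhibition as loss of matrix-bound fibronectin fluorescence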
Active calls of the source: *; x = no result shown.

SMILES	Statin myotox sup	E-selectin induc	SIRT5 inh	rRNA inh HTS	FGF22 binding	FN deposit inh
COc1ccc(NC(=O)N(C)C[C@H]2OCCCC[C@H](C)Oc3ccc(NS(=O)(=O)c4cccs4)cc3C(=O)N([C@H](C)CO)C[C@@H]2C)cc1	x	0	1	-1	0	x
COc1ccc(OC)c(S(=O)(=O)Nc2ccccc2C(F)(F)F)c1	34	x	x	x	x	14
O=C(N[C@H]1CC[C@@H](CCNS(=O)(=O)c2ccc(F)cc2)O[C@@H]1CO)C1CCC1	0	0	18*	0	0	-1
CC(=O)c1ccc(NC(=O)c2cc(Cl)sc2Cl)cc1	x	0	0	-30*	0	4
C[C@@H]1CCCCO[C@H](CN(C)CC2CC2)[C@@H](C)CN([C@H](C)CO)C(=O)c2cc(NC(=O)Nc3ccccc3)ccc2O1	x	0	2	0	0	x
CCCNC(=O)C[C@@H]1CC[C@@H]2[C@H](COC[C@H](O)CN2C(=O)Nc2ccc3c(c2)OCO3)O1	15	0	3	1	0	-5
O=C(N/N=C/c1c[nH]c2ccccc12)c1ccc([N+](=O)[O-])cc1Cl	4	x	x	x	x	x
O=C(O)c1ccccc1NS(=O)(=O)c1ccc(NNC(=S)Nc2ccc(OC(F)F)cc2)c([N+](=O)[O-])c1	x	x	24*	-21	x	7
CC(C)NCC(O)COc1ccc(Br)cc1 (configuration not stated)	x	x	-2	x	44*	0
COC(=O)c1ccccc1NC(=O)Nc1cccc(C)n1	-2	x	-2	x	43*	-4
C[C@@H]1CN([C@@H](C)CO)C(=O)c2cccc(NC(=O)Nc3ccc(F)cc3)c2O[C@H]1CN(C)CC1CCCCC1	38	58*	3	-10	-1	-7
CO[C@H]1CN(C)C(=O)c2ccc(NC(=O)C3CC3)cc2OC[C@H](C)N(C(=O)NC(C)C)C[C@H]1C	-15	0	-3	3	0	-2
CCOc1cccc(C(=O)Nc2ccc(N3CCCC3)cc2)c1	-1	x	-1	-19*	0	0
Cc1cccc(NC(=S)N2N=CCC2c2ccccc2)c1 (configuration not stated)	-2	x	2	-23*	x	-6
O=C(C[C@H]1CC[C@H]2[C@@H](COC[C@H](O)CN2C(=O)Nc2ccc(F)cc2)O1)NCCc1ccncc1	-10	0	18*	3	0	5
Cc1cc(C(=O)Nc2cccc3c2O[C@H](CN(C)Cc2ccc(Oc4ccccc4)cc2)[C@@H](C)CN([C@H](C)CO)C3=O)n(C)n1	-48	-1	17*	-2	-1	x
CCOC(=O)C1=CNS(=O)(=O)NC1CCc1ccccc1 (configuration not stated)	3	x	-8	-22*	0	-9
O=C(NNC(=S)NC1CCCCC1)c1sc2ccccc2c1Cl	x	0	-2	-20*	0	-10
COc1ccc(S(=O)(=O)N2CCCOC2CNC(=O)C(=O)NCCCn2ccnc2)cc1 (configuration not stated)	-4	x	1	7	44*	-5
Cc1nnc(SCc2ccc(C(=O)O)cc2)s1	x	x	x	x	x	3
O=C(O)C/C(=C\c1cccc(NC(=O)c2ccccc2Cl)c1)c1nc2ccccc2s1	0	x	4	-35*	0	-3
Cn1c(=O)n(C)c2cc(/C=N/N=C3/NC(=O)C(CC(=O)O)S3)ccc21 (configuration not stated)	4	x	19*	14	0	5
C[C@H]1CN([C@@H](C)CO)C(=O)c2cc(C3=CCCCC3)cnc2O[C@@H]1CN(C)Cc1ccc(C(=O)O)cc1	-12	1	2	4	0	7
CCCN1C[C@@H](C)[C@H](OC)CN(C)C(=O)c2cc(NS(=O)(=O)c3ccccc3)ccc2OC[C@H]1C	28	0	1	x	0	-1
CO[C@H](CN(C)S(=O)(=O)c1cccc(Cl)c1)[C@H](C)CN([C@@H](C)CO)S(=O)(=O)c1ccc(Cl)cc1	5	0	1	-1	0	-13
SMILES	Statin myotox sup	E-selectin induc	SIRT5 inh	rRNA inh HTS	FGF22 binding	FN deposit inh
COc1ccc(CCn2c(C)cc(C(=O)CSc3nnnn3-c3ccccc3)c2C)cc1OC	-49	x	-2	1	0	x
Cc1c(N2C(=O)C(=O)/C(=C(/O)c3ccc(Br)cc3)C2c2cccnc2)c(=O)n(-c2ccccc2)n1C (configuration not stated)	-8	0	-1	5	44*	0
COc1ccc(CCNC(=O)Nc2nc(C(N)COCc3ccccc3)cs2)cc1OC (configuration not stated)	6	-1	x	-14*	0	3
CN(C)S(=O)(=O)c1cccc(NC(=O)CCCSc2ccccc2)c1	1	x	10	5	41	1
CC(=O)N(C)C[C@H]1Oc2ccc(NS(C)(=O)=O)cc2C(=O)N(C)C[C@H]1C	x	x	x	-9	x	-17
NNC(=O)c1cncn1-c1ccc(F)cc1	x	x	-10	13	44*	4
COc1ccc(C(=O)NNC(=O)CSc2nnc3ccccn23)cc1OC	-1	0	-2	12	0	4
CC(=O)CCC(=O)OCC(=O)Nc1ccc(SC(F)F)cc1	x	-1	-5	3	43*	0
CC(=O)Nc1cccc(NC(=O)C2CCN(C(=O)c3ccco3)CC2)c1	-4	0	-1	3	0	4
COc1cccc(NC(=O)N2CC(=O)N3[C@H](C2)[C@@H](c2ccc(C#CC4CCCC4)cc2)[C@@H]3CO)c1	x	0	16*	5	x	-9
CO[C@@H]1CN(C)C(=O)c2cc(NC(=O)NC(C)C)ccc2OC[C@@H](C)N(S(C)(=O)=O)C[C@@H]1C	x	0	-2	0	-1	-17
CCOC(=O)c1sc(NC(=O)CN(CC(C)C)CC(C)C)c(C(=O)OCC)c1C	74*	x	x	x	x	-5
FC(F)Oc1ccc(-n2cc(-c3ccccc3)[n+]3c2CCCCC3)cc1	x	0	-5	-28*	0	7
CC(=O)N(C)C[C@@H]1Oc2ncc(C#Cc3cccc(F)c3)cc2C(=O)N([C@H](C)CO)C[C@H]1C	8	1	21*	2	0	-2
COc1cccc(-c2cnc3c(c2)C(=O)N([C@H](C)CO)C[C@H](C)[C@@H](CN(C)Cc2ccncc2)O3)c1	-7	-2	x	-2	0	1
Brc1ccc(/C=N/n2cnnc2)s1	1	5	-1	-51*	0	0
CCCN(C)C[C@H]1OCCCC[C@H](C)Oc2ccc(NC(=O)c3ccncc3)cc2C(=O)N([C@H](C)CO)C[C@H]1C	-25	2	x	3	x	x
CN(C(=O)Nc1ccccc1)C1CCCCC1	2	0	x	3	0	-5
COc1ccc(S(=O)(=O)Nc2ccc3c(c2)C(=O)N([C@H](C)CO)C[C@H](C)[C@@H](CN(C)S(=O)(=O)c2ccc(C)cc2)OCCCC[C@@H](C)O3)cc1	x	x	13	-3	0	3
OC(c1ccc(F)cc1)c1ncc(-c2cccc3ccccc23)[nH]1 (configuration not stated)	1	0	-6	-5	0	11
Cn1c(N)c(C(=O)CSc2nnc(C3CC3)n2N)c(=O)n(C)c1=O	-8	13	19*	7	0	-3

Screening data as filed in PubChem BioAssay.
